KCNK3 inh = human KCNK3 channel inhibition, primary screen; 0.84% of 340,000 active; CHO-KCNK3 thallium flux, FluxOR fluorescence; stronger effect = lower value; B-score at 10 µM; O14649;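 active = B-score under library mean minus 4 SD, starting fluorescence ratio at most library mean plus 5 SD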;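 also: more negative B-score means stronger inhibition of thallium flux through KCNK3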
KCNK9 block = inhibitors of human KCNK9 two-pore domain potassium channel; Q9NPC2; HEK293 KCNK9, FluxOR thallium flux fluorescence; stronger effect = lower value; B-score at 10 µM; 1.2% of 310,000 active; AID 488922;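 active = ratio B-score over 3 SD below the library mean, with starting fluorescence within 5 SD of its mean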;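 also: negative B-score means less thallium flux so channel inhibition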
Target sequence (Q9NPC2 whole entry, looked up, the tested form may be a part): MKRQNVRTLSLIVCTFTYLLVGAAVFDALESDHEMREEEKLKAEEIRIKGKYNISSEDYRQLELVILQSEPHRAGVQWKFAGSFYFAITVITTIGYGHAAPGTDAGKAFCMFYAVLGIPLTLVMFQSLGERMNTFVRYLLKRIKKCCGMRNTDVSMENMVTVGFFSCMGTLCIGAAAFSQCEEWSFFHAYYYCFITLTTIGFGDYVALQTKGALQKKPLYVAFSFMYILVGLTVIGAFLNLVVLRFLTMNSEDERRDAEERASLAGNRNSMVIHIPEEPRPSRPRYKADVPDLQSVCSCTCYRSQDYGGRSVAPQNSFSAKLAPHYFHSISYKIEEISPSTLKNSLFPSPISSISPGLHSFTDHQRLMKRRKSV
Kir21 inh = Kir2.1 (mouse) channel inhibition. P35561. HEK293-Kir2.1, FluxOR thallium flux fluorescence; stronger effect = lower value. B-score at 10 µM. 0.85% of 310,000 active. AID 1672;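 active = fluorescence ratio B-score at or below minus 3 SD of library scores, with starting-brightness B-score within 2 SD, cut at about -4.2 in these data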;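 also: channel flux triggered by added potassium and thallium sulfate stimulus; B-score of peak minus minimum fluorescence over baseline after thallium stimulus; more negative B-score means stronger Kir2.1 block with less thallium influx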
hERG protect = shields human hERG channel from block by proarrhythmic agents; CHO-hERG, FluxOR thallium flux, dofetilide IC70 present; activation (rescue from dofetilide block), less the hit threshold, % at 10 µM; 0.51% of 310,000 active;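 active = activation above the mean of controls blocked by dofetilide plus 5 SD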;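 also: thallium influx through hERG after potassium depolarization seen as dye fluorescence rise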
KCNQ1 pot = potentiates or activates the human KCNQ1 potassium channel; B-score at 10 µM; 0.35% of 310,000 active; P51787; CHO-K1 KCNQ1, thallium flux FluxOR fluorescence; stronger effect = higher value;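 active = fluorescence ratio B-score, a plate-corrected score, at least three library SD, with initial intensity B-score within 5 SD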
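Medium – assay buffer, equal DMSO in all wells · Material – CHO-K1 cell line with stable KCNQ1 potassium channel expression · Signal – kinetic FluxOR thallium fluorescence, 10-s 1-Hz baseline, 110-s post-stimulus read · Compound – single concentration per compound, DMSO matched to controls · Schedule – 37 °C overnight plating, 90-min dark dye load, 20-min compound pretreatment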
KCNQ1 inh = blocks the human KCNQ1 potassium channel; P51787; CHO-K1 KCNQ1, FluxOR thallium flux fluorescence; stronger effect = higher value; B-score at 10 µM; 1.3% of 310,000 active; AID 2642;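 active = compounds whose thallium flux B-score, printed positive for inhibition, exceeds three library SD while starting fluorescence stays within three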;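 also: channel opened by potassium depolarization with thallium stimulus after 20 min compound exposure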
KCNK9 inh conf = human KCNK9 inhibitor confirmation; AID 492992; HEK293 KCNK9 cells, FluxOR thallium flux fluorescence; inhibition, % at 10 µM; shares compounds with KCNK9 block; 43% of 4,900 active;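 active = thallium signal inhibited by more than 5 SD of the compound-free buffer control wells, on both duplicate plates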
Kir21 sel = selectivity of KCNK9 modulators against mouse Kir2.1. AID 492993. shares compounds with KCNK9 block. Kir2.1 cells, FluxOR thallium flux fluorescence. 4% of 4,900 active. inhibition, % at 10 µM;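 active = thallium signal drop more than 5 SD beyond the mean of the no-compound control wells, seen in both duplicate plates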;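 also: signal is fluorescence rise after thallium addition divided by baseline fluorescence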
KCNK9 uninduced = non-induced cell nonspecific activity of KCNK9 modulators. shares compounds with KCNK9 block. 40% of 4,900 active. non-induced KCNK9-HEK293, FluxOR thallium flux. inhibition, % at 10 µM. AID 492997;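 active = thallium signal drop beyond 5 SD of the untreated control mean, on both duplicate plates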
A number is an active result. A selection: hits, their analogues and other compounds. The true share with any hit is near 3.8%.

CN(C(=O)CSc1nc2ccc(Br)cc2c(=O)n1Cc1ccco1)C1CCS(=O)(=O)C1 (configuration not stated) was read as KCNK3 inh inactive, KCNK9 block inactive, Kir21 inh inactive, hERG protect inactive, KCNQ1 pot inactive and KCNQ1 inh inactive.
O=C(CNC(c1ccccc1)c1ccccc1)Nc1cc([N+](=O)[O-])ccc1Cl was read as KCNK3 inh inactive, KCNK9 block -9.2, Kir21 inh inactive, hERG protect inactive, KCNQ1 pot inactive, KCNQ1 inh inactive, KCNK9 inh conf 69%, Kir21 sel inactive and KCNK9 uninduced 41%.
COc1ccc(/C=C(/NC(=O)c2ccc([N+](=O)[O-])cc2)C(=O)NCCCN(C)C)cc1 was read as KCNK3 inh inactive, KCNK9 block inactive, Kir21 inh inactive, hERG protect inactive, KCNQ1 pot inactive and KCNQ1 inh inactive.
For O=C(Nc1nc(-c2ccc(F)cc2)cs1)c1ccc(N2C(=O)CCC2=O)cc1 the results were KCNK3 inh inactive, KCNK9 block inactive, Kir21 inh inactive, hERG protect inactive, KCNQ1 pot inactive and KCNQ1 inh inactive.
Screening Cc1cccc(OCCOC(=O)C2CCN(S(=O)(=O)c3ccc(C)c(C)c3)CC2)c1 returned KCNK3 inh inactive, KCNK9 block inactive, Kir21 inh inactive, hERG protect inactive, KCNQ1 pot inactive, KCNQ1 inh inactive, KCNK9 inh conf inactive, Kir21 sel inactive and KCNK9 uninduced inactive.
O=C(c1c[nH]c2ccccc12)N1CCOCC1 was read as KCNK3 inh inactive, KCNK9 block inactive, Kir21 inh inactive, hERG protect inactive, KCNQ1 pot inactive and KCNQ1 inh inactive.
O=C(Oc1ccccc1)c1ccccc1OS(=O)(=O)c1ccccc1 was read as KCNK3 inh inactive, KCNK9 block -9.5, Kir21 inh inactive, hERG protect inactive, KCNQ1 pot inactive, KCNQ1 inh inactive, KCNK9 inh conf 44%, Kir21 sel inactive and KCNK9 uninduced 34%.
CCn1c(COc2ccccc2OC)nc2ccccc21 was read as KCNK3 inh inactive, KCNK9 block inactive, Kir21 inh inactive, hERG protect inactive, KCNQ1 pot inactive and KCNQ1 inh inactive.
`Cc1cccc(N2CCN(C(=O)COc3cccc4c3OC(C)(C)C4)CC2)c1C` gave KCNK3 inh inactive, KCNK9 block -8.7, Kir21 inh inactive, hERG protect inactive, KCNQ1 pot inactive, KCNQ1 inh inactive, KCNK9 inh conf 25%, Kir21 sel inactive and KCNK9 uninduced inactive.
Nc1c(C(=O)c2ccccc2)sc(Nc2ccccc2)c1S(=O)(=O)c1ccccc1 was read as KCNK3 inh inactive, KCNK9 block inactive, Kir21 inh inactive, hERG protect inactive, KCNQ1 pot inactive, KCNQ1 inh inactive, KCNK9 inh conf inactive, Kir21 sel inactive and KCNK9 uninduced inactive.
Screening COc1ccccc1OS(=O)(=O)c1ccc(NC(C)=O)cc1 returned KCNK3 inh inactive, KCNK9 block inactive, Kir21 inh inactive, hERG protect inactive, KCNQ1 pot inactive and KCNQ1 inh inactive.
CCOc1ccc(C2C3=C(CC(C)(C)CC3=O)N(CC(=O)O)C3=C2C(=O)CC(C)(C)C3)cc1OCC was read as KCNK3 inh inactive, KCNK9 block inactive, Kir21 inh inactive, hERG protect inactive, KCNQ1 pot inactive and KCNQ1 inh inactive.
Screening Cc1sc(NC(=O)c2ccco2)c(C(c2ccncc2)N2CCOCC2)c1C (configuration not stated) returned KCNK3 inh inactive, KCNK9 block inactive, Kir21 inh inactive, hERG protect inactive, KCNQ1 pot inactive and KCNQ1 inh inactive.
`C(=N/Nc1nc(-c2ccccc2)cc(-c2ccccc2)n1)/c1cccnc1` gave KCNK3 inh inactive, KCNK9 block inactive, Kir21 inh inactive, hERG protect inactive, KCNQ1 pot inactive, KCNQ1 inh inactive, KCNK9 inh conf inactive, Kir21 sel inactive and KCNK9 uninduced inactive.
For Cc1cccc(-c2noc(CN(C(=O)CCc3ccccc3)C(C)C)n2)c1 the results were KCNK3 inh inactive, KCNK9 block inactive, Kir21 inh inactive, hERG protect inactive, KCNQ1 pot inactive, KCNQ1 inh inactive, KCNK9 inh conf inactive, Kir21 sel inactive and KCNK9 uninduced 26%.
For Cc1cc(OCCN2CC(C)OC(C)C2)ccc1[N+](=O)[O-] (configuration not stated) the results were KCNK3 inh inactive, KCNK9 block inactive, Kir21 inh inactive, hERG protect inactive, KCNQ1 pot inactive and KCNQ1 inh inactive.
For Cc1cccc(CN2CCN(C(=O)c3cccc4ccccc34)CC2)c1 the results were KCNK3 inh inactive, KCNK9 block inactive, Kir21 inh inactive, hERG protect inactive, KCNQ1 pot inactive, KCNQ1 inh inactive, KCNK9 inh conf inactive, Kir21 sel inactive and KCNK9 uninduced inactive.
Screening COc1cc(NC(=O)C2CCCN(S(=O)(=O)c3cccc4nsnc34)C2)cc(OC)c1 (configuration not stated) returned KCNK3 inh inactive, KCNK9 block inactive, Kir21 inh inactive, hERG protect inactive, KCNQ1 pot inactive, KCNQ1 inh inactive, KCNK9 inh conf inactive, Kir21 sel inactive and KCNK9 uninduced inactive.
Screening COc1ccc(/C=C/C(=O)C2CC2)cc1COc1c(C)cccc1C returned KCNK3 inh inactive, KCNK9 block -11, Kir21 inh inactive, hERG protect inactive, KCNQ1 pot inactive, KCNQ1 inh 8, KCNK9 inh conf 48%, Kir21 sel inactive and KCNK9 uninduced inactive.
For O=C(C1CCN(c2nnc(-n3cccc3)s2)CC1)N1CCOCC1 the results were KCNK3 inh inactive, KCNK9 block inactive, Kir21 inh inactive, hERG protect inactive, KCNQ1 pot inactive and KCNQ1 inh inactive.
CC(C(=O)NCC1CCCO1)n1cccc1C(=O)c1ccccc1 (configuration not stated) was read as KCNK3 inh inactive, KCNK9 block inactive, Kir21 inh inactive, hERG protect inactive, KCNQ1 pot inactive and KCNQ1 inh inactive.
`C[C@H](CO)N1C[C@H](C)[C@@H](CN(C)C(=O)Nc2ccccc2)Oc2ccc(NC(=O)C3CCCCC3)cc2C1=O` gave KCNK3 inh inactive.
`C=C(C)C1Cc2c(C)nn(-c3cccc4ccccc34)c2C1` (configuration not stated) gave KCNK3 inh inactive, KCNK9 block inactive, Kir21 inh inactive, hERG protect inactive, KCNQ1 pot inactive and KCNQ1 inh inactive.
